# According to publication PMC3726261 (Cancer, 2012):
# Tests used:
# [1] = Pharmacokinetics: plasma R-150033 by LC-MS/MS after oral efatutazone; assay type: in vivo, human; conditions: 0.10 to 1.15 mg twice daily; single and multiple doses
# Outline: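 Adults with advanced solid malignancies took oral doses twice daily in 21-day cycles, in cohorts of 3 to 6 at 0.10–1.15 mg. Plasma was sampled at baseline and 0.5, 1, 2, 3, 4, 6 and 8–10 h after the first dose on day 1 of cycles 1 and 2. Active metabolite R-150033 was measured by validated LC-MS/MS. AUC, Cmax and Tmax were derived; accumulation was AUC0-tau/AUC0–12, and steady state was judged from trough levels.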
# [2] = system: recurrent metastatic liposarcoma; conditions: patients with recurrent metastatic liposarcoma; cited from earlier work
# [3] = system: prostate-specific antigen levels; conditions: small percentage of prostate cancer patients; cited from earlier work
smiles,measurement,setting,value
Cc1cc(Oc2ccc3nc(COc4ccc(CC5SC(=O)NC5=O)cc4)n(C)c3c2)cc(C)c1N (stereo not drawn) [R-150033],Dose proportionality of exposure (AUC and Cmax),[1],dose proportional
CCc1ccc(CCOc2ccc(CC3SC(=O)NC3=O)cc2)nc1 (stereo not drawn) [pioglitazone],Disease stabilization,[2],prolonged disease stabilization
CN(CCOc1ccc(CC2SC(=O)NC2=O)cc1)c1ccccn1 (stereo not drawn) [rosiglitazone],Effect on prostate-specific antigen levels,[3],either decreased or prolonged the stabilization of prostate-specific antigen levels
